≈ marks a conversion by molar mass, not a printed value.
Assays:
Staphylococcus aureus [1] = assay: Antibacterial activity against methicillin-resistant Staphylococcus aureus G12 measured after overnight incubation by broth double-dilution method; type: functional
How it was run: (§1)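 MIC by broth double-dilution in liquid Mueller-Hinton medium. Values are reported in µg/mL.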

Staphylococcus aureus [2] = assay: Antibacterial activity against methicillin-sensitive Staphylococcus aureus ATCC 29213 measured after overnight incubation by broth double-dilution method; type: functional; how it was run: as §1
Staphylococcus aureus [3] = assay: Antibacterial activity against methicillin-resistant Staphylococcus aureus NRS4 measured after overnight incubation by broth double-dilution method; type: functional; how it was run: as §1
Staphylococcus aureus [4] = assay: Antibacterial activity against methicillin-resistant Staphylococcus aureus S22 measured after overnight incubation by broth double-dilution method; type: functional; how it was run: as §1
[5] = tested on: Staphylococcus epidermidis; assay: Antibacterial activity against Staphylococcus epidermidis ATCC 35984 measured after overnight incubation by broth double-dilution method; type: functional; conditions: RP62A
How it was run: (§2)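 MIC by broth double-dilution in Mueller-Hinton medium. Re-testing at the time-kill inoculum used 1×10^6 CFU/mL.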

Staphylococcus aureus [6] = assay: Antibacterial activity against methicillin-resistant Staphylococcus aureus C1 measured after overnight incubation by broth double-dilution method; type: functional; how it was run: as §1
Staphylococcus aureus [7] = assay: Antibacterial activity against methicillin-resistant Staphylococcus aureus 1 measured after overnight incubation by broth double-dilution method; type: functional; how it was run: as §1
Enterococcus = assay: Antibacterial activity against Vancomycin-resistant Enterococcus measured after overnight incubation by broth double-dilution method; type: functional; how it was run: as §1
Staphylococcus aureus [8] = assay: Antibacterial activity against methicillin-sensitive Staphylococcus aureus ATCC 6538 measured after overnight incubation by broth double-dilution method; type: functional; how it was run: as §1
Staphylococcus aureus [9] = assay: Antibacterial activity against methicillin-resistant Staphylococcus aureus BRS3 measured after overnight incubation by broth double-dilution method; type: functional; how it was run: as §1
Staphylococcus aureus [10] = assay: Antibacterial activity against methicillin-resistant Staphylococcus aureus C14 measured after overnight incubation by broth double-dilution method; type: functional; how it was run: as §1
Staphylococcus aureus [11] = assay: Antibacterial activity against methicillin-resistant Staphylococcus aureus S17 measured after overnight incubation by broth double-dilution method; type: functional; how it was run: as §1
Staphylococcus aureus [12] = assay: Antibacterial activity against methicillin-resistant Staphylococcus aureus USA300 measured after overnight incubation by broth double-dilution method; type: functional; how it was run: as §1
Staphylococcus aureus [13] = assay: Antibacterial activity against methicillin-resistant Staphylococcus aureus C19 measured after overnight incubation by broth double-dilution method; type: functional; how it was run: as §1
Enterococcus faecalis [14] = assay: Antibacterial activity against Enterococcus faecalis ATCC 49533 measured after overnight incubation by broth double-dilution method; type: functional; how it was run: as §2
Staphylococcus aureus [15] = assay: Antibacterial activity against methicillin-resistant Staphylococcus aureus NRS51 measured after overnight incubation by broth double-dilution method; type: functional; how it was run: as §1
Staphylococcus aureus [16] = assay: Antibacterial activity against methicillin-resistant Staphylococcus aureus G14 measured after overnight incubation by broth double-dilution method; type: functional; how it was run: as §1
Staphylococcus aureus [17] = assay: Antibacterial activity against methicillin-resistant Staphylococcus aureus USA600 measured after overnight incubation by broth double-dilution method; type: functional; how it was run: as §1
Staphylococcus aureus [18] = assay: Antibacterial activity against methicillin-resistant Staphylococcus aureus USA200 measured after overnight incubation by broth double-dilution method; type: functional; how it was run: as §1
Staphylococcus aureus [19] = assay: Antibacterial activity against methicillin-resistant Staphylococcus aureus C16 measured after overnight incubation by broth double-dilution method; type: functional; how it was run: as §1
[20] = tested on: Mycolicibacterium smegmatis; assay: Antibacterial activity against Mycobacterium smegmatis MC2-155 measured after overnight incubation by broth double-dilution method; type: functional; conditions: str. MC2 155; how it was run: as §1
Listeria monocytogenes = assay: Antibacterial activity against Listeria monocytogenes ATCC 19115 measured after overnight incubation by broth double-dilution method; type: functional; how it was run: as §2
Staphylococcus aureus [21] = assay: Antibacterial activity against methicillin-sensitive Staphylococcus aureus ATCC 25923 measured after overnight incubation by broth double-dilution method; type: functional; how it was run: as §1
Staphylococcus aureus [22] = assay: Antibacterial activity against methicillin-resistant Staphylococcus aureus C7 measured after overnight incubation by broth double-dilution method; type: functional; how it was run: as §1
Staphylococcus aureus [23] = assay: Antibacterial activity against methicillin-resistant Staphylococcus aureus NRS77 measured after overnight incubation by broth double-dilution method; type: functional; how it was run: as §1
Staphylococcus aureus [24] = assay: Antibacterial activity against methicillin-resistant Staphylococcus aureus ATCC 33591 measured after overnight incubation by broth double-dilution method; type: functional; how it was run: as §1
Staphylococcus aureus [25] = assay: Antibacterial activity against methicillin-resistant Staphylococcus aureus 2 measured after overnight incubation by broth double-dilution method; type: functional; how it was run: as §1
Staphylococcus aureus [26] = assay: Antibacterial activity against methicillin-resistant Staphylococcus aureus USA100 measured after overnight incubation by broth double-dilution method; type: functional; how it was run: as §1
Staphylococcus aureus [27] = assay: Antibacterial activity against methicillin-resistant Staphylococcus aureus G1 measured after overnight incubation by broth double-dilution method; type: functional; how it was run: as §1
Staphylococcus aureus [28] = assay: Antibacterial activity against methicillin-resistant Staphylococcus aureus S24 measured after overnight incubation by broth double-dilution method; type: functional; how it was run: as §1
Staphylococcus aureus [29] = assay: Antibacterial activity against methicillin-resistant Staphylococcus aureus G6 measured after overnight incubation by broth double-dilution method; type: functional; how it was run: as §1
Enterococcus faecium = assay: Antibacterial activity against Enterococcus faecium BM4105-RF measured after overnight incubation by broth double-dilution method; type: functional; how it was run: as §1
[30] = Solubility of compound in Muller-Hinton medium; type: physicochemical
Staphylococcus aureus [31] = assay: Antibacterial activity against methicillin-resistant Staphylococcus aureus C2 measured after overnight incubation by broth double-dilution method; type: functional; how it was run: as §1
Enterococcus faecalis [32] = assay: Antibacterial activity against Enterococcus faecalis ATCC 29212 measured after overnight incubation by broth double-dilution method; type: functional; how it was run: as §2
Staphylococcus aureus [33] = assay: Antibacterial activity against methicillin-resistant Staphylococcus aureus S14 measured after overnight incubation by broth double-dilution method; type: functional; how it was run: as §1
[34] = Cytotoxicity against HEK293 cells assessed as cell death up to 10 ug/ml measured after 24 hrs by resazurin dye-based fluorescence analysis relative to untreated control; type: toxicity; conditions: human, hek293, 24 h
Staphylococcus aureus [35] = assay: Antibiofilm activity against methicillin-sensitive Staphylococcus aureus ATCC 6538 assessed as reduction of biofilm at […] measured after 24 hrs by crystal violet staining based method relative to control; type: functional; parameters: scale not given: the % may be the effect or the level left
[36] = tested on: Staphylococcus epidermidis; assay: Antibiofilm activity against Staphylococcus epidermidis ATCC 35984 assessed as reduction of biofilm at […] measured after 24 hrs by crystal violet staining based method relative to control; type: functional, RP62A; parameters: scale not given: the % may be the effect or the level left

| Compound | MIC (Staphylococcus aureus [1]) [µg/mL] | MIC (Staphylococcus aureus [2]) [µg/mL] | MIC (Staphylococcus aureus [3]) [µg/mL] | MIC (Staphylococcus aureus [4]) [µg/mL] | MIC [5] [µg/mL] | MIC (Staphylococcus aureus [6]) [µg/mL] | MIC (Staphylococcus aureus [7]) [µg/mL] | MIC (Enterococcus) [µg/mL] | MIC (Staphylococcus aureus [8]) [µg/mL] | MIC (Staphylococcus aureus [9]) [µg/mL] | MIC (Staphylococcus aureus [10]) [µg/mL] | MIC (Staphylococcus aureus [11]) [µg/mL] | MIC (Staphylococcus aureus [12]) [µg/mL] | MIC (Staphylococcus aureus [13]) [µg/mL] | MIC (Enterococcus faecalis [14]) [µg/mL] | MIC (Staphylococcus aureus [15]) [µg/mL] | MIC (Staphylococcus aureus [16]) [µg/mL] | MIC (Staphylococcus aureus [17]) [µg/mL] | MIC (Staphylococcus aureus [18]) [µg/mL] | MIC (Staphylococcus aureus [19]) [µg/mL] | further results |
| --- | --- | --- | --- | --- | --- | --- | --- | --- | --- | --- | --- | --- | --- | --- | --- | --- | --- | --- | --- | --- | --- |
| O=c1c2ccccc2sn1-c1ccccn1 | 7.8 (≈ 34.2 µM) | 7.8 (≈ 34.2 µM) | 15.6 (≈ 68.3 µM) | 7.8 (≈ 34.2 µM) | 3.9 (≈ 17.1 µM) | 3.9 (≈ 17.1 µM) | 15.6 (≈ 68.3 µM) | 7.8 (≈ 34.2 µM) | 7.8 (≈ 34.2 µM) | 15.6 (≈ 68.3 µM) | 7.8 (≈ 34.2 µM) | 7.8 (≈ 34.2 µM) | 7.8 (≈ 34.2 µM) | 7.8 (≈ 34.2 µM) | > 125 | 7.8 (≈ 34.2 µM) | 7.8 (≈ 34.2 µM) | 15.6 (≈ 68.3 µM) | 7.8 (≈ 34.2 µM) | 7.8 (≈ 34.2 µM) | MIC [20]: 7.8 µg/mL (≈ 34.2 µM); MIC (Listeria monocytogenes): 7.8 µg/mL (≈ 34.2 µM); MIC (Staphylococcus aureus [21]): 7.8 µg/mL (≈ 34.2 µM); MIC (Staphylococcus aureus [22]): 7.8 µg/mL (≈ 34.2 µM); MIC (Staphylococcus aureus [23]): 15.6 µg/mL (≈ 68.3 µM); MIC (Staphylococcus aureus [24]): 3.9 µg/mL (≈ 17.1 µM); MIC (Staphylococcus aureus [25]): 7.8 µg/mL (≈ 34.2 µM); MIC (Staphylococcus aureus [26]): 7.8 µg/mL (≈ 34.2 µM); MIC (Staphylococcus aureus [27]): 7.8 µg/mL (≈ 34.2 µM); MIC (Staphylococcus aureus [28]): 7.8 µg/mL (≈ 34.2 µM); MIC (Staphylococcus aureus [29]): 7.8 µg/mL (≈ 34.2 µM); MIC (Enterococcus faecium): > 125 µg/mL; solubility [30]: Soluble; MIC (Staphylococcus aureus [31]): 7.8 µg/mL (≈ 34.2 µM); MIC (Enterococcus faecalis [32]): > 125 µg/mL; MIC (Staphylococcus aureus [33]): 2 µg/mL (≈ 8.76 µM) |
| CC(C)c1ccc(-n2sc3ccccc3c2=O)cc1 | 1 (≈ 3.71 µM) | ≤ 0.25 | 2 (≈ 7.42 µM) | 0.5 (≈ 1.86 µM) | 0.25 (≈ 0.928 µM) | ≤ 0.25 | ≤ 0.25 | ≤ 0.25 | 2 (≈ 7.42 µM) | 2 (≈ 7.42 µM) | 1 (≈ 3.71 µM) | ≤ 0.25 | 2 (≈ 7.42 µM) | 0.5 (≈ 1.86 µM) | 62.5 (≈ 232 µM) | 0.5 (≈ 1.86 µM) | 1 (≈ 3.71 µM) | 1 (≈ 3.71 µM) | 1 (≈ 3.71 µM) | 1 (≈ 3.71 µM) | Activity [34]: > 20%; Activity (Staphylococcus aureus [35]): 50%; MIC [20]: 0.5 µg/mL (≈ 1.86 µM); MIC (Listeria monocytogenes): 0.5 µg/mL (≈ 1.86 µM); Activity [36]: 50 - 60%; MIC (Staphylococcus aureus [21]): 2 µg/mL (≈ 7.42 µM); MIC (Staphylococcus aureus [22]): 0.5 µg/mL (≈ 1.86 µM); MIC (Staphylococcus aureus [23]): 1 µg/mL (≈ 3.71 µM); MIC (Staphylococcus aureus [24]): ≤ 0.25 µg/mL; MIC (Staphylococcus aureus [25]): 1 µg/mL (≈ 3.71 µM); MIC (Staphylococcus aureus [26]): 0.5 µg/mL (≈ 1.86 µM); MIC (Staphylococcus aureus [27]): ≤ 0.25 µg/mL; MIC (Staphylococcus aureus [28]): ≤ 0.25 µg/mL; MIC (Staphylococcus aureus [29]): 0.5 µg/mL (≈ 1.86 µM); MIC (Enterococcus faecium): 15.6 µg/mL (≈ 57.9 µM); MIC (Staphylococcus aureus [31]): 0.5 µg/mL (≈ 1.86 µM); MIC (Enterococcus faecalis [32]): 15.6 µg/mL (≈ 57.9 µM); MIC (Staphylococcus aureus [33]): ≤ 0.25 µg/mL |
